Data set [1] relates to Protein cereblon/Epidermal growth factor receptor (Homo sapiens), P00533+Q96SW2 [UNDEFINED MUTATION]. As to the kind of experiment: Protac activity at CRBN/EGFR exon 19 deletion mutant in human HCC827 cells assessed as induction of EGFR degradation at up to 1 uM treated 8 hrs post serum starvation measured after 16 hrs by Western blot analysis. Type of data set: cell-based.

In data set [2] the test system is Protein cereblon/Epidermal growth factor receptor (Homo sapiens), P00533+Q96SW2 [L858R]. As to the kind of experiment: Protac activity at CRBN/EGFR L858R mutant in human H3255 cells assessed as induction of EGFR degradation treated 8 hrs post serum starvation measured after 16 hrs by Western blot analysis. It counts as cell-based.
For data set [3] the test system is unchanged. The experiment in a line: Protac activity at CRBN/EGFR L858R mutant in human H3255 cells assessed as reduction in AKT phosphorylation up to 10 uM treated 8 hrs post serum starvation measured after 16 hrs by Western blot analysis. It counts as cell-based. Put shortly:
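Cultured to 80% confluence in RPMI/1640 with 20% FBS at 37 °C and 5% CO2, then switched to serum-free medium for 8 h. Degraders were added over a concentration range up to 10 μM for 16 h, with gefitinib at 1 μM as reference. Lysates in Laemmli buffer were immunoblotted for EGFR, p-EGFR and p-AKT. DC50 came from band quantification by nonlinear regression (variable slope).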

Data set [4] has as its system HCC827. As to the kind of experiment: Effect on AKT level in human HCC827 cells up to 10 uM treated 8 hrs post serum starvation measured after 16 hrs by Western blot analysis. Type of data set: ADME, cell-based. Particulars: hcc827, 16 h.
The target of data set [5] is Epidermal growth factor receptor (Homo sapiens, UniProt P00533). The experiment in a line: Induction of wild-type EGFR degradation in human OVCAR8 cells at up to 10 uM treated 8 hrs post serum starvation measured after 16 hrs by Western blot analysis. It counts as cell-based.
Sequence of Epidermal growth factor receptor (P00533 whole entry): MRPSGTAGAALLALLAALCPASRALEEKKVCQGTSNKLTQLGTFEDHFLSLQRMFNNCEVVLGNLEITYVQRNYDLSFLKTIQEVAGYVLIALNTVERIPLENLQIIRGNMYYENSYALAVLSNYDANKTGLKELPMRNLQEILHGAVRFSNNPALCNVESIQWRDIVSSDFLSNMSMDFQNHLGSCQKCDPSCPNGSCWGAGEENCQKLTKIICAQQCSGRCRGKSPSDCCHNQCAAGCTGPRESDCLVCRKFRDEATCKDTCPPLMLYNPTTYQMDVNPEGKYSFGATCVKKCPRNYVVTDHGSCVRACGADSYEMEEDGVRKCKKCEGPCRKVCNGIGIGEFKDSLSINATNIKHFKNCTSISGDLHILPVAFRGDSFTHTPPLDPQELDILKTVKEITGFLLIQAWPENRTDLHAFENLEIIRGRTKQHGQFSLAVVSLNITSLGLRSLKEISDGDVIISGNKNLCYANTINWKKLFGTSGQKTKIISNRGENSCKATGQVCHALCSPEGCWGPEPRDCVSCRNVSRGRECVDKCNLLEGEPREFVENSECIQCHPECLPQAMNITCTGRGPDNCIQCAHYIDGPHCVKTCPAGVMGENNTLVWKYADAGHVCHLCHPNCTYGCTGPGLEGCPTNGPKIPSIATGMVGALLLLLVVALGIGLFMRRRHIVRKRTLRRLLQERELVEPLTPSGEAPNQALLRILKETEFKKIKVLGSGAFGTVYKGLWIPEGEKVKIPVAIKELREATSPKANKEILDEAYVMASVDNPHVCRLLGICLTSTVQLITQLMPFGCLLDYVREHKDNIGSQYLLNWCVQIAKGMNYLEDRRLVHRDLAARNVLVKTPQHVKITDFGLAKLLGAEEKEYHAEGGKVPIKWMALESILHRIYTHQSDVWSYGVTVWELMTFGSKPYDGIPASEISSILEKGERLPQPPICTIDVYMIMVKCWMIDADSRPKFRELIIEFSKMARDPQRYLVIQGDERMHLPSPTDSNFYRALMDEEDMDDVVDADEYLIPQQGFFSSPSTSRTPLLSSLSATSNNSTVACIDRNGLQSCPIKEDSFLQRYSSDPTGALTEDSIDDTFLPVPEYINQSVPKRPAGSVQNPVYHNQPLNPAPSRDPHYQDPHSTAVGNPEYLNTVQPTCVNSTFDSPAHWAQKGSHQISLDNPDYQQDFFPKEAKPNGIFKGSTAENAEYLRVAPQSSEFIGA
The test system of data set [6] is Protein cereblon/Epidermal growth factor receptor (Homo sapiens), P00533+Q96SW2 [UNDEFINED MUTATION]. The experiment in a line: Protac activity at CRBN/EGFR exon 19 deletion mutant in human HCC827 cells assessed as induction of EGFR degradation at 100 nM treated 8 hrs post serum starvation measured after 12 hrs by Western blot analysis relative to control. It counts as cell-based. Put shortly:
(§1)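 After 8 h serum starvation, cells got 100 nM degrader and were collected at serial time points for Western blot of EGFR and downstream signaling.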

In data set [7] the test system is Protein cereblon/Epidermal growth factor receptor (Homo sapiens), P00533+Q96SW2 [L858R]. As to the kind of experiment: Protac activity at CRBN/EGFR L858R mutant in human H3255 cells assessed as induction of EGFR degradation at 100 nM treated 8 hrs post serum starvation by Western blot analysis. It counts as cell-based. The conditions noted are these: TDE = time-dependent effect. Put shortly:
as §1

The test system is the same in data set [8]. As to the kind of experiment: Protac activity at CRBN/EGFR L858R mutant in human H3255 cells assessed as induction of EGFR degradation at 100 nM measured after 8 hrs in presence of neddylation inhibitor MLN4924 by Western blot analysis. It counts as cell-based.
For data set [9] the test system is unchanged. As to the kind of experiment: Protac activity at CRBN/EGFR L858R mutant in human H3255 cells assessed as induction of EGFR degradation at 100 nM measured after 8 hrs in presence of EGFR inhibitor gefitinib by Western blot analysis. It counts as cell-based.
Data set [10] has the same test system. The experiment in a line: Reversible protac activity at CRBN/EGFR L858R mutant in human H3255 cells assessed as recovery of EGFR phosphorylation at 100 nM preincubated for 12 hrs followed by compound washout and measured up to 48 hrs by Western blot analysis. It counts as cell-based. Put shortly:
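Cells were serum-starved 8 h, then given degrader for 12 h. They were washed three times with PBS and harvested at the indicated time points after washout. EGFR, p-EGFR and p-AKT were read by Western blot.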

Data set [11] is described as follows: Cmax in Swiss albino mouse at 50 mg/kg, ip measured after 8 hrs. Set-up: dose 50 mg/kg, route intraperitoneal. The conditions noted are these: in vivo. Type of data set: ADME, organism-based.

Calls of active or inactive are those of the source. No cut-off for these calls is given here.

Sequence of Protein cereblon/Epidermal growth factor receptor (Homo sapiens), P00533+Q96SW2 [UNDEFINED MUTATION] (P00533 whole entry, looked up, stated change not applied): as the sequence (P00533 whole entry) above
Sequence of Protein cereblon/Epidermal growth factor receptor (Homo sapiens), P00533+Q96SW2 [UNDEFINED MUTATION] (Q96SW2 whole entry, looked up, stated change not applied): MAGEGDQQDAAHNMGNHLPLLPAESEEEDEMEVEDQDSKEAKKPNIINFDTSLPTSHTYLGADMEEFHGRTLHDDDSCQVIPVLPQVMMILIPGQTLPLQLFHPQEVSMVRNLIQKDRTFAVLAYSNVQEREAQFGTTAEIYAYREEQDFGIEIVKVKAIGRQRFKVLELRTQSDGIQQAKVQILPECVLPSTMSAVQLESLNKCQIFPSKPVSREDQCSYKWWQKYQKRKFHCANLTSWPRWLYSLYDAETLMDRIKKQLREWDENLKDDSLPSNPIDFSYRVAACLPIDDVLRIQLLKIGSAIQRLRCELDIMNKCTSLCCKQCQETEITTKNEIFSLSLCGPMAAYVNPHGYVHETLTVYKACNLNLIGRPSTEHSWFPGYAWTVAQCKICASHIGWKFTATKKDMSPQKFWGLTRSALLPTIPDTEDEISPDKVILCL

In the case of `COc1cc2ncnc(Nc3ccc(F)c(Cl)c3)c2cc1OCCCN1CCN(CCC(=O)NCCCCCCCCOc2cccc3c2C(=O)N(C2CCC(=O)NC2=O)C3=O)CC1` (stereo unspecified), the outcome in data set [1], in data set [3] and in data set [10] was Active. For the same compound, the Activity result in data set [2] was “Dose-dependent effect”; in data set [4], “Non-Toxic”; in [5], “Not Active”; in data set [6], 100%; in data set [7] it was “Tde”. Besides, the result in [8] and in data set [9] was inactive. Further, the Cmax in [11] was determined as 500 nM.

(Values after ChEMBL document CHEMBL4376874, “Discovery of Potent and Selective Epidermal Growth Factor Receptor (EGFR) Bifunctional Small-Molecule Degraders” (J Med Chem, 2020).)
